Screens from PubChem.
HCT116 bCat-KO – beta-catenin-lacking colon tumor cell growth suppression; viability, % at 10 µM; AID 818; hit rate 1.5% among 140,000; HCT116 beta-catenin knockout viability, CellTiter-Glo, 60 h; hits give low values;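 active means viability at or under a set limit, the compound median less 4 SD, cut at about 6% in these data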;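 further: 0% = Hyamine 1622 control at 20 µM and 100% = untreated cell control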
H69AR growth 86K – growth inhibitors of human H69AR lung tumor cells | H69AR lung tumor viability, ATP luminescence, 72 h; hits give low values | hit rate 6% among 85,000 | viability, % at 10 µM;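 active means viability at or below 40%; inactive means viability above 40%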;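 further: multidrug resistant small cell line overexpressing MRP-1 efflux transporter; 100% = mean luminescence of untreated control wells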
HUVEC prolif 384 – human endothelial cell proliferation inhibition. HUVEC proliferation, CellTiter-Glo luminescence, 72 h; hits give low values. viability, % at 10 µM (by protocol). hit rate 1.1% among 86,000;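 active means viability at or below 30%; inactive means viability above 30%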;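 further: 100% = median luminescence of DMSO-only cell control wells on each plate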
PTEN del growth – PTEN-deleted cell growth suppression; HCT116 PTEN-null viability, CellTiter-Glo, 60 h; hits give low values; viability, % at 10 µM; hit rate 1.2% among 140,000; AID 827;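 active means viability at or below a set limit, 4 SD under the median of all tested compounds, cut at about 3.7% in these data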;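 further: PTEN knockout HCT116 line with beta catenin targeted HCT116 as companion control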
Fibroblast inh – blocks proliferation of human lung fibroblasts | hit rate 1.1% among 85,000 | LL 47 human lung fibroblast viability, ATP luminescence; hits give low values | viability, % at 10 µM;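 active means viability at or below 50% in the single dose screen; inactive means viability above 50%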;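 further: compound exposure lasted 72 h before the ATP readout; 100% = median luminescence of untreated cell-only wells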
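material = human LL 47 lung fibroblast cells | dosing = compounds added from tenfold dosing solution, 0.1% DMSO final | timing = overnight cell rest, 72 h compound treatment at 37 °C | measured by = CellTiter-Glo luminescence measuring cellular ATP | evaluation = % viability versus median cells-only luminescence | control set = cell-only wells, no compound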
The depositor's hits bear a star; . = no result given. Many of the other results were omitted from the sample, so hits are more common in it than they were.

SMILES	HCT116 bCat-KO	H69AR growth 86K	HUVEC prolif 384	PTEN del growth	Fibroblast inh
CC(NC(=O)Cc1ccccc1[N+](=O)[O-])c1ccccc1 (configuration not stated)	91.4	.	.	91.4	.
CCOC(=O)c1ccc(NC(=O)c2c(C)[nH]c(C(=O)OCC)c2C)cc1	81.5	75.2	95.6	98.7	49.2*
Cc1nn(Cc2c(Cl)cccc2Cl)c(C)c1NC(=O)c1cc(C(C)C)on1	64.0	7.7*	71.6	30.4	34.8*
CCOC(=O)c1[nH]c(C)c(C(=O)OC(C)C(=O)Nc2ncc(Cl)cc2Cl)c1C (configuration not stated)	52.1	25.7*	78.7	42.1	95.9
O=C(/C=C/c1ccc(OCc2ccccc2)c(OCc2ccccc2)c1)c1cccnc1	1.5*	.	.	1.6*	.
CC1(C)Cc2c(sc3c4nnnn4c4nnnn4c23)CO1	8.2	2.5*	54.3	14.3	92.9
O=C(Nc1cccc(-c2cn3ccccc3n2)c1)c1cccs1	97.3	.	.	85.8	.
CCC(C)n1ncn(-c2ccc(N3CCN(c4ccc(OCC5COC(Cn6cncn6)(c6ccc(Cl)cc6Cl)O5)cc4)CC3)cc2)c1=O (configuration not stated)	.	61.8	17.6*	.	72.3
N#CC1=C(SCC(=O)NC23CC4CC(CC(C4)C2)C3)NC(=O)C(C#N)C12CCCCC2 (configuration not stated)	50.5	9.1*	56.2	38.8	79.8
Cc1ccc(-c2nc(S(=O)(=O)c3ccc(F)cc3)c(SCC(=O)NCC3CCCO3)o2)cc1 (configuration not stated)	84.5	85.7	105.5	88.1	94.3
CCOC(=O)c1c(C)[nH]c(C(=O)C(C)OC(=O)c2cccc(OCc3c(C)noc3C)c2)c1C (configuration not stated)	50.7	81.2	83.1	62.6	97.6
CC(=O)Nc1ccccc1/C=C/c1ccc2c(C)cc(C)c(O)c2n1	11.8	.	.	3.3*	.
CCCn1c(SCC(=O)Nc2nc3c(s2)CCCC3)nc2c1c(=O)n(C)c(=O)n2C	91.2	31.6*	82.5	73.0	93.3
Cc1[nH]n2c(=O)c3c(nc2c1-c1ccccc1)CCC3	97.0	24.9*	79.9	82.8	96.3
c1ccc(-n2nnnc2Oc2cccc3cccnc23)cc1	49.0	36.1*	78.6	24.9	89.6
N#CCCn1cc(/C=N/O)c(-c2ccc(Cl)cc2)n1	86.0	95.2	101.3	88.5	93.2
Cc1cccc(NC(=O)CSc2nc3ccccc3o2)c1	90.7	.	.	100.2	.
Cc1cccc(C(=O)Nc2sc(C)c(-c3ccccc3)c2C#N)c1	70.2	.	.	68.9	.
O=C(CN1C2=NCCN2c2ccccc21)c1ccc(Br)s1	46.6	.	.	44.8	.
COCCN1C(=O)C(CC(=O)Nc2ccc(C(C)=O)cc2)SC1=Nc1ccccc1 (configuration not stated)	89.3	.	.	80.8	.
CCN(CC)S(=O)(=O)c1cccc(C(=O)Nc2cc(C)cc(C)c2)c1	82.9	32.0*	81.8	85.4	100.2
CCCC(=O)Nc1ccc2c(c1)nc(CN1CCCC1)n2C	97.3	97.8	98.2	107.6	99.7
Cc1cc2ncn(/N=C/c3ccc([N+](=O)[O-])s3)c2cc1C	1.5*	.	.	1.2*	.
O=C(Cn1cc(C(F)(F)F)cc(Cl)c1=O)Nc1cc(S(=O)(=O)N2CCOCC2)ccc1Cl	89.2	.	.	88.2	.
OC(CCCN1CCC(O)(c2ccc(Cl)cc2)CC1)c1ccc(F)cc1 (configuration not stated)	0.6*	81.0	115.6	0.7*	87.5
SMILES	HCT116 bCat-KO	H69AR growth 86K	HUVEC prolif 384	PTEN del growth	Fibroblast inh
CC1(C)Oc2ccc(NC(=O)c3ccco3)cc2O1	86.8	81.0	94.0	94.8	99.2
Nc1cc(-c2ccc(Cl)cc2)nn1S(=O)(=O)c1ccc(Cl)cc1	87.5	42.9	64.0	88.1	87.5
CCOC(=O)/C(C#N)=C1/C=CN(c2ccc(C)cc2)C=N1	102.4	71.7	87.5	103.0	104.2
COc1ccc(CCn2c(=S)[nH]c3cc(C(=O)NCc4ccco4)ccc3c2=O)cc1OC	90.1	4.4*	7.3*	84.6	76.4
COCCN(C(=S)Nc1ccccc1OC)C(C)c1cccs1 (configuration not stated)	83.0	.	.	74.4	.
O=C(CCN1CCN(Cc2ccccc2)CC1)Nc1ccc(OCc2ccccc2)cc1	70.0	28.6*	8.7*	70.4	87.5
CCCSc1nsc(SCCC)c1C#N	96.9	93.9	90.1	100.9	93.9
CCCCCCOc1ccc(/C=c2\s/c(=C(/C#N)C(=O)NCc3ccco3)n(-c3ccccc3)c2=O)cc1	4.7*	.	.	7.0	.
COc1ccc(CN2C(=O)c3ccccc3C2=O)cc1C(=O)OCC(=O)NC1CCCCC1	103.1	.	.	105.0	.
O=C1CC(Sc2nnc(-c3ccccc3O)o2)C(=O)N1c1ccccc1 (configuration not stated)	97.6	1.7*	95.9	89.1	2.4*
O=C1NC(c2ccc3c(c2)OCO3)Oc2ccccc21 (configuration not stated)	101.0	94.7	96.3	91.3	95.4
CNC(=O)COC(=O)[C@@H](Nc1ccc(S(=O)(=O)N2CCOCC2)cc1[N+](=O)[O-])C(C)C	102.4	.	.	99.3	.
O=C(CN1CCN(c2nc(-c3ccc(F)cc3)cs2)CC1)Nc1ccc2c(c1)OCO2	76.5	40.0*	82.2	86.7	90.1
OC1(c2ccccc2)CN(c2ccccc2)C2=[N+]1CCS2 (configuration not stated)	88.1	.	.	83.0	.
N#C/C(=C(/O)CN1CCOCC1)c1nc(-c2ccccc2)cs1	93.9	83.9	102.4	95.6	96.2
CCOc1ccc(NC(=O)CSC(N)=O)cc1	86.9	15.1*	47.5	97.3	101.7
O=C(Nc1nc2c(s1)CCCC2=O)c1cnccn1	77.8	90.2	101.5	91.7	100.5
CC(C)CCNC(=O)c1nnc(Cc2ccc(Cl)cc2)o1	103.4	93.5	99.1	96.9	101.3
COc1cccc(-c2ccc(C#N)c(OC(=O)c3ccc(Cl)cc3)n2)c1	85.8	8.9*	87.7	107.7	98.9
O=C(O)CCC(C(=O)O)n1c(O)c(C2=c3ccccc3=NC2=O)sc1=S (configuration not stated)	94.8	93.1	85.3	90.9	92.8
COC(=O)c1oc2c(c1C)C1(CCC2)SCCS1	88.3	36.8*	87.7	91.5	87.2
C=CCn1c(SCc2csc(-c3ccc(Cl)cc3)n2)nnc1-c1ccccc1OC	38.9	.	.	55.6	.
COc1cc(OC)c(C2=NOC(C(=O)Nc3cc(C)nn3-c3ccccc3)C2)cc1Cl (configuration not stated)	89.7	73.8	103.0	84.9	104.3
CCCCCCCCCCCCCCCC(=O)OC[C@H](COP(=O)([O-])OCC[N+](C)(C)C)OC(=O)CCCCCCCCCCCCCCC	86.2	97.0	103.5	100.2	109.9
COc1cc(NC(=O)Cn2nc(C(F)(F)F)c(Br)c2C)cc([N+](=O)[O-])c1	40.4	.	.	27.8	.
O=C(NC1CCCC1)C1CCCN1C(=O)Nc1ccc(Cl)cc1 (configuration not stated)	92.9	94.5	110.6	95.3	100.5
c1ccc(C2=Nn3c(nnc3-c3cc(-c4ccccc4)n[nH]3)SC2)cc1	76.8	39.6*	89.8	78.9	63.5
COC(=O)c1ccc(COc2ccccc2/C=C(\C#N)C(=O)Nc2c(C)cc(C)cc2C)cc1	1.4*	.	.	1.1*	.
